Measurements: ChEMBL document CHEMBL1759850, “Design, synthesis, and biological evaluation of novel γ-carboline ketones as anticancer agents” (Eur J Med Chem, 2011)

How the values were obtained:
[1] = test system: K562; assay: Cytotoxicity against human multidrug-resistant K562 cells after 48 hrs by MTT assay; format: functional, cell-based; conditions: K562, 48 h
Method in brief: (§1)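 Cells were exposed to drug for 48 h, then given MTT in RPMI-1640 for a further 4 h at 37 °C. Formazan was dissolved in DMSO and absorbance read at 570 nm after 5 min. Each assay was run in triplicate in three independent experiments. IC50 (50% inhibition of viability) was computed by dose-effect analysis.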

[2] = test system: HCT-116; assay: Cytotoxicity against human HCT116 cells after 48 hrs by MTT assay; format: functional, cell-based; conditions: HCT-116, 48 h; method in brief: as §1
[3] = Cytotoxicity against human SGC cells after 48 hrs by MTT assay; format: functional, cell-based; method in brief: as §1
[4] = test system: A549; assay: Cytotoxicity against human A549 cells after 48 hrs by MTT assay; format: functional, cell-based; conditions: A549, 48 h; method in brief: as §1
[5] = test system: MCF7; assay: Cytotoxicity against human MCF7 cells after 48 hrs by MTT assay; format: functional, cell-based; conditions: MCF7, 48 h; method in brief: as §1
[6] = test system: K562; assay: Cytotoxicity against human K562 cells after 48 hrs by MTT assay; format: functional, cell-based; conditions: K562, 48 h; method in brief: as §1
[7] = test system: A549; assay: Cell cycle arrest in human A549 cells assessed as accumulation at G2/M phase at 2 uM after 48 hrs by flow cytometric analysis; format: functional
Method in brief: (§2)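 A549 cells in exponential growth were treated for 48 h, washed twice in PBS and fixed in 75% ethanol. They were then incubated for 0.5 h at 37 °C and stained with propidium iodide for 15 min. DNA content was read on a FACSCalibur flow cytometer.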

[8] = test system: A549; assay: Cell cycle arrest in human A549 cells assessed as accumulation at G0/G1 phase at 2 uM after 48 hrs by flow cytometric analysis; format: functional; method in brief: as §2
[9] = test system: A549; assay: Cell cycle arrest in human A549 cells assessed as accumulation at S phase at 2 uM after 48 hrs by flow cytometric analysis; format: functional; method in brief: as §2
[10] = target: Tubulin; assay: Inhibition of tubulin polymerization in human K562 cells by fluorometric analysis
Method in brief: (§3)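 Tubulin polymerization was run at 37 °C in 80 mM PIPES (pH 6.9) with 20% glycerol, 1 mM GTP, 2.0 mM MgCl2 and 0.5 mM EGTA. It was followed kinetically on a fluorescence plate reader.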

[11] = target: Tubulin; assay: Inhibition of tubulin polymerization in human MCF7 cells by fluorometric analysis; method in brief: as §3

Row | IC50 [10] | IC50 [11] | Compound | IC50 [1] | IC50 [2] | IC50 [3] | IC50 [4] | IC50 [5] | IC50 [6] | Activity [7] | Activity [8] | Activity [9]
1 |  |  | CCn1c2ccncc2c2cc(C(=O)c3ccc(N)cc3)ccc21 | 23.3 µM | 40.6 µM | > 100 µM | 49.3 µM | 5.04 µM | 13.4 µM |  |  | 
2 |  |  | CCn1c2ccncc2c2cc(C(=O)c3cccc(OC)c3)ccc21 | 1.57 µM | 34.3 µM | 18.7 µM | 21.4 µM | 9.99 µM | 6.42 µM |  |  | 
3 |  |  | CCn1c2ccncc2c2cc(C(=O)c3ccccc3)ccc21 | 9.09 µM | 8.63 µM | 11.8 µM | 23.2 µM | 8.36 µM | 4.96 µM |  |  | 
4 |  |  | CCn1c2ccncc2c2cc(C(=O)c3ccc(Br)cc3)ccc21 | 1.58 µM | 24.3 µM | 34 µM | 35.1 µM | > 100 µM | 2.11 µM |  |  | 
5 |  |  | CC(C)n1c2ccncc2c2cc(C(=O)c3ccccc3)ccc21 |  |  |  |  |  | 6.46 µM |  |  | 
6 |  |  | CCn1c2ccncc2c2cc(C(=O)c3ccc(Cl)cc3)ccc21 | 1.58 µM | 62.6 µM | 62.5 µM | 27.2 µM | 30.6 µM | 4.69 µM |  |  | 
7 |  |  | CCn1c2ccncc2c2cc(C(=O)c3ccc([N+](=O)[O-])cc3)ccc21 | 3.68 µM | 59.2 µM | > 100 µM | 29.1 µM | 3.21 µM | 16.8 µM |  |  | 
8 |  |  | CCn1c2ccc(C(=O)c3ccc(Br)cc3)cc2c2c[n+](CC)ccc21 | > 100 µM | > 100 µM | > 100 µM | > 100 µM | 56 µM | > 100 µM |  |  | 
9 |  |  | Cn1c2ccncc2c2cc(C(=O)c3ccccc3)ccc21 |  |  |  |  |  | 4.82 µM |  |  | 
10 |  |  | CCn1c2ccncc2c2cc(C(=O)c3ccccc3F)ccc21 | 1.45 µM | 35.9 µM | 35.6 µM | 46.8 µM | 4.74 µM | 12.2 µM |  |  | 
11 |  |  | CCn1c2ccc(C(=O)c3ccccc3)cc2c2c[n+](CC)ccc21 | > 100 µM | > 100 µM | > 100 µM | > 100 µM | 12 µM | > 100 µM |  |  | 
12 |  |  | CCn1c2ccncc2c2cc(C(=O)c3ccc(OC)cc3)ccc21 | 2.09 µM | 70.2 µM | 17.8 µM | 20.5 µM | 3.85 µM | 6.39 µM |  |  | 
13 |  |  | CCn1c2ccncc2c2cc(C(=O)c3ccccc3Cl)ccc21 | 7.08 µM | 42.3 µM | 38.6 µM | 41.4 µM | 21 µM | 13.7 µM |  |  | 
14 | 4.3 µM | 4.3 µM | CCn1c2ccncc2c2cc(C(=O)c3ccc(S(C)(=O)=O)cc3)ccc21 | 0.66 µM | 37.8 µM | 24.9 µM | 24.2 µM | 3.28 µM | 5.26 µM | 63.12% | 10.29% | 26.59%
